Bioassay records from PubChem BioAssay.
This is a sample that favours compounds with a hit; in the whole collection about 3.4% have one here.
Wee1 degr inh: Wee1 degradation inhibitors, primary screen, cell-based, HeLa, Wee1K328M-luciferase, luminescence; Wee1-like protein kinase (Homo sapiens), P30291; HeLa Luc-Wee1K328M stability; 100% = proteasome inhibitor MG132 effect; reporter increase, % at 5 µM; actives 1.2% (n = 220,000);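 active = activation above the mean of all tested compounds plus 3 SD, set per screening run, cut at about 8.8% in these data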;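 note: cells exposed to compound for 20 h before luminescence read; 0% = DMSO alone and 100% = MG132 at 30 µM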
Target sequence (P30291 whole entry K328M): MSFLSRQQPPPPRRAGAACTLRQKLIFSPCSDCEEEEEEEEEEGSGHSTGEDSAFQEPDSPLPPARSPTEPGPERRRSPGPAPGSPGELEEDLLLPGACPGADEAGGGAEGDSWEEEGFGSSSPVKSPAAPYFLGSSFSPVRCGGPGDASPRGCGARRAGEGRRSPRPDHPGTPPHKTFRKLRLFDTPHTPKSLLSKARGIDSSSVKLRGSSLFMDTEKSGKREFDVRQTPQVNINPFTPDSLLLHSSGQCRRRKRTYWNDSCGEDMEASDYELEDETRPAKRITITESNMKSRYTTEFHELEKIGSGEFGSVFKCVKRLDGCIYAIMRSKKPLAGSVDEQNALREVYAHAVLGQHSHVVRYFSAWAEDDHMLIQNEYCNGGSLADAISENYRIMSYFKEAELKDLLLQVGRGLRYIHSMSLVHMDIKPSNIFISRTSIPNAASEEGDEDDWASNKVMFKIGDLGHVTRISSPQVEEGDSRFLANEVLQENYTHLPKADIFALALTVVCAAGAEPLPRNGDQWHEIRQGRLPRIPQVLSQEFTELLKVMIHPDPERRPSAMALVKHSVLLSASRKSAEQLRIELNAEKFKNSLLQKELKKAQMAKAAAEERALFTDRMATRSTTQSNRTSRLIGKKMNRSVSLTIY
Efa HMGR inh: inhibitors of E. faecalis class II HMGR, primary screen, biochemical, Enterococcus faecalis; HMG-CoA reductase (Enterococcus faecalis, mvaE); purified E. faecalis HMGR, NADPH absorbance 340 nm kinetic; inhibition, % at 10 µM; actives 0.41% (n = 190,000);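 active = inhibition above a set limit, the median over all tested compounds plus 3 SD, cut at about 9.5% in these data; inconclusive = no clear call, values can overlap the other calls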;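 note: enzyme runs in reverse so mevalonate oxidation gives rising NADPH absorbance; 0% = complete reaction with DMSO and 100% = background rate lacking mevalonate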
PHOSPHO1 block: PubChem AID 1565. Phosphoethanolamine/phosphocholine phosphatase (Homo sapiens), Q8TCT1. recombinant PHOSPHO1, absorbance phosphatase assay. inhibition, % at 13.3 µM. actives 1.1% (n = 290,000); in the data active = inhibition above about 60%
RanGTP-Imp inh: inhibitors of RanGTP-importin-beta interaction, primary screen, biochemical, FRET, CFP-Ran, YFP-importin-beta, homogeneous. actives 1.1% (n = 300,000). cell-free CFP-Ran/YFP-importin-beta FRET ratio. inhibition, % (test concentration not listed);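 active = more than half of the replicate wells show a fall in the fluorescence ratio signal beyond about 16%, limit read from the data, passing the limit was not always enough; inconclusive = exactly half of the replicate wells pass the set limit; inactive = fewer than half of replicates pass the limit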;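 note: 0% = DMSO wells and 100% = Ran loaded with GDP instead of GTP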
Runt-CBFb FRET: inhibitors of RUNX1 Runt–CBFb binding, primary screen, biochemical, FRET, Cerulean-Runt, Venus-CBFb, uHTS; Runt-related transcription factor 1 (Homo sapiens) + Core-binding factor subunit beta …; actives 0.46% (n = 220,000); inhibition, % at 20 µM; Cerulean-Runt/Venus-CBFb FRET ratio 530/480, 1 h;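 active = inhibition over about 50% at 20 µM in the single-dose screen, limit read from the data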;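 note: 0% = DMSO wells and 100% = excess unlabeled CBFb competitor control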
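Doses: 20 µM compound in 1% DMSO | Material: Cerulean-labeled Runt domain protein | Amount: Each fluorescent fusion protein 100 nM | Schedule: Two 1 h room-temperature incubations shielded from light | Measured by: FRET fluorescence | Evaluation: Loss of energy transfer signal | Controls: Unlabeled CBFb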
Runt-SMMHC FRET: inhibitors of RUNX1 Runt–CBFb-SMMHC binding, primary screen, biochemical, FRET, Cerulean-Runt, Venus-CBFb-SMMHC, uHTS. Cerulean-Runt/Venus-CBFb-SMMHC FRET ratio 530/480, 1 h. inhibition, % at 20 µM. actives 0.74% (n = 220,000). AID 1434, 2008;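 active = mean inhibition across duplicate retests at 20 µM reaching about 50%, limit read from the data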;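 note: 0% = DMSO wells and 100% = wells with excess untagged CBFb-SMMHC; inhibitors lower the FRET ratio by blocking Runt binding to CBFb-SMMHC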
* hit, by the source's call; ? = inconclusive; · = not tested or not shown.

SMILES	Wee1 degr inh	Efa HMGR inh	PHOSPHO1 block	RanGTP-Imp inh	Runt-CBFb FRET	Runt-SMMHC FRET
Cc1cc(N2CCN(c3nc(-c4ccc([N+](=O)[O-])cc4)cs3)CC2)c2ccccc2n1	-2.3	14.1*	-14.1	-9.6	4.6	14.6
Cc1ccccc1Nc1nc(-c2sc(NC(=O)c3ccccc3)nc2C)cs1	1.4	-0.6	69.4*	-0.3	4.8	-1.5
COc1ccccc1Cn1c(=S)[nH]c2cc(C(=O)N3CCN(c4ccccc4OC)CC3)ccc2c1=O	·	·	22.6	-3.3	·	·
O=C(c1ccoc1)N1CCCC(CO)(CCCc2ccccc2)C1 (centres undefined)	·	·	19.8	-2.6	·	·
COCCN(C(=O)CNC(=O)c1cccs1)C(C(=O)NC1CCCCC1)c1ccco1 (centres undefined)	-0.7	-20.5	4.7	·	-0.8	-1.2
FC(F)(F)c1ccccc1-n1c(-c2cnccn2)n[nH]c1=S	-2.6	·	74.5*	-0.2	2.6	-0.9
Cc1ccc(F)cc1CNC(=O)C1CCC(=O)N(C2CC2)C1 (centres undefined)	·	·	17.4	3.1	·	·
COc1ccc(OC2CCN(C(=O)Nc3ccc(C)cc3)CC2)cc1	·	·	25.7	1.3	·	·
COc1cccc(NC(=O)Nc2c(C)n(C)n(-c3ccccc3)c2=O)c1	-3.7	-3.4	-1.4	114.9*	2.1	-3.3
CCCc1cc(=O)n2[nH]cnc2n1	-0.7	-0.7	60.8*	-2.0	-0.2	-2.2
COCCCN1C(=O)C(=O)/C(=C(/O)c2ccc(OC)cc2)C1c1ccc(O)c(OC)c1 (centres undefined)	1.5	11.9*	-29.1	-1.1	-2.0	-5.1
O=C(N/N=C/c1cccc(Br)c1)c1ccc(Br)cc1	-1.9	-5.7	26.7	-4.2	-0.5	-3.9
CCOC(=O)c1ccc(NC(=O)Nc2ncc(Cl)cc2Cl)cc1	1.1	·	5.0	-2.8	1.0	0.9
CN(C)c1cccc(NC2=CC(=[N+]3CCOCC3)CC(C)(C)C2)c1	5.1	-1.2	91.3*	-7.2	-47.2	7.3
CC(=O)C1=C(O)C(=O)N(c2ccc(Br)cn2)C1c1ccc(F)cc1 (centres undefined)	10.6*	-5.0	-14.3	·	1.6	-7.7
CCCC[C@@H]1CNC(=S)N1CCc1cccc2ccccc12	-4.1	2.9	-7.6	-0.4	-0.9	-0.7
COc1ccc(C(=O)/C=C2/Sc3cc4c(cc3N2C)OCO4)cc1	-0.9	-7.7	-7.1	-2.1	-134.0	63.8
CCOC(=O)C1(Cc2cccc(OC)c2)CCN(Cc2cnc(SC)nc2)CC1	0.8	-1.8	-3.1	67.7*	4.0	6.6
Cc1c(F)cccc1NS(=O)(=O)c1ccc2c(c1)c(C)cc(=O)n2C	·	·	20.3	-2.5	·	·
CC(=O)Oc1ccc(-c2cc3c(OC(C)=O)cc(OC(C)=O)cc3oc2=O)cc1	·	·	·	122.7*	·	·
O=C(NCC(=O)N1CCCCCC1)c1ccc(Cl)cc1	·	·	24.1	1.8	·	·
COc1ccc2c3c([nH]c2c1)C1CC2C(CC(O)C(OC)C2C(=O)O)CN1CC3 (centres undefined)	-2.9	·	6.5	28.0*	-0.7	-7.5
COc1cc(OC)c2c(c1)C(=O)c1cc(OC)cc(OC)c1C2=O	-2.7	5.2	107.1*	1.2	1.4	-1.6
CN(C)C(=O)CSc1n[nH]c(=O)n1CCc1ccccc1	·	·	18.7	-0.6	·	·
COc1ccc(C(=O)NCC(C)NC(=O)c2ccc(OC)c(OC)c2)cc1OC (centres undefined)	·	·	·	7.8	·	·
SMILES	Wee1 degr inh	Efa HMGR inh	PHOSPHO1 block	RanGTP-Imp inh	Runt-CBFb FRET	Runt-SMMHC FRET
COc1ccnc(N=CNOCc2ccc(Cl)cc2)c1C#N	-3.4	·	33.4	-7.0	0.4	-3.1
O=c1[nH]cnc2c1nc(NCc1ccccc1)n2C1O[C@@H](CO)[C@H](O)[C@@H]1O (some centres undefined)	·	·	4.7	?	·	·
O=c1cc(-c2ccccc2)[nH]n1-c1nc2ccccc2[nH]1	1.3	-3.7	-7.5	25.8*	12.0	17.1
CC(C)c1ccc(CN2CCN(C(=O)CCl)CC2)cc1	-2.4	0.4	61.5*	·	-0.6	2.5
Cn1nc(-c2ccc(OCC(=O)NCC3CCCO3)cc2)c2ccccc2c1=O (centres undefined)	9.6*	-2.9	17.3	-1.2	-1.8	-0.9
Cc1ccc(-c2ccc(CCC(=O)O)n2NC(=O)c2cccs2)cc1	2.1	-0.2	-42.5	2.9	32.2	62.7*
COc1ccc(-c2c3c([nH]c(=S)c2C#N)CCC3)cc1	5.9	-0.1	55.1	·	10.4	1.2
COC(=O)Cn1c(=O)c2c(n(Cc3ccccc3)c1=O)N/C(=C/c1ccc(OC)cc1)C2=O	4.5	·	14.9	20.5*	-20.1	30.1
Cc1cc(C)c2c(N)c(C(=O)N/N=C/c3cccnc3)sc2n1	9.5*	·	7.5	7.5	2.8	2.1
c1ccc2sc(-c3ccc4c(c3)OCO4)nc2c1	14.3*	-8.2	-35.9	·	-2.8	0.9
CCOc1ccc2nc(N3CCOCC3)nc(C)c2c1	-1.4	-4.4	-6.9	58.4*	73.7*	78.7*
O=C(COc1coc(CN2CCc3ccccc32)cc1=O)Nc1cccc(F)c1	·	·	·	-0.4	·	·
CCc1ccccc1OCCOc1ccc(C)cc1OC	0.9	-6.0	60.1*	-0.3	-2.1	-5.6
CCOc1ccc(N(CC(=O)N2CCN(Cc3ccccc3)CC2)S(C)(=O)=O)cc1	·	·	·	1.3	·	·
CC1=C(C(=O)Nc2ccccc2C(=O)NC2CCCCC2)SCCO1	·	·	27.9	4.2	·	·
CNC(=O)C(=O)NCC1OCCCN1S(=O)(=O)c1ccc(F)cc1C (centres undefined)	·	·	27.0	-2.2	·	·
CC1CCCCN1C(=O)C1CCN(c2nc(-c3ccccc3)nc3c2CCC3)CC1 (centres undefined)	·	·	-115.2	1.8	·	·
CCn1c(=O)n(Cc2ccco2)c(=N)c2c3c(sc21)COC(C)(C)C3	-2.6	0.2	63.3*	-3.3	-2.6	0.0
CCN(CCO)c1cc(Cl)nc(SC)n1	-2.1	-1.8	28.3	69.1*	-1.2	-4.9
CCc1ccc(S(=O)(=O)N2CCCC(N3CCN(c4ccc(OC)cc4)CC3)C2)cc1 (centres undefined)	·	·	42.6	-1.0	·	·
CCOC(=O)C1CCN(C(c2cc3c(C)ccc(C)c3[nH]c2=O)c2nnnn2C2CCCCC2)CC1 (centres undefined)	-1.2	-6.3	74.3*	-1.5	-19.5	-21.4
